Results on two molecules are retold here after ChEMBL document CHEMBL4477159, “Anti-inflammatory Actions of (+)-3'α-Angeloxy-4'-keto-3',4'-dihydroseselin (Pd-Ib) against Dextran Sulfate Sodium-Induced Colitis in C57BL/6 Mice” (J Nat Prod, 2016).

For assay [1], the system named is Mus musculus. Kind of assay: Antiinflammatory activity in DSS-induced C57BL/6 mouse acute colitis model assessed as protection against mucosal injury at 300 mg/kg administered by oral gavage from day 5 to day 12 measured on day 13 by hematoxylin/eosin staining-based microscopic analysis. The assay is classed as functional, organism-based. The method in brief: (§1)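 DSS colitis (2% w/v, 5 days) with daily gavage of saline, Pd-Ib (30–120 mg/kg) or SASP (300 mg/kg) through day 12; sacrifice day 13. Colons rinsed in ice-cold PBS, fixed overnight in 4% paraformaldehyde, paraffin-embedded. 5 μm sections H&E stained and graded on a 0–10 histological scale. n = 8, mean ± SD.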

Assay [2] has as its system Mus musculus. Kind of assay: Antiinflammatory activity in DSS-induced C57BL/6 mouse acute colitis model assessed as lowering of IL-6 level at 300 mg/kg administered by oral gavage from day 5 to day 12 measured on day 13. The format is functional, organism-based. The method in brief: (§2)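 Colon tissue from DSS-colitis mice dosed by gavage (day 13 harvest) homogenized in lysis buffer and spun at 16000g, 4 °C, 15 min. Cytokines in supernatant measured by multiplex bead immunoassay and reported as pg/mL. Protein determined by Bradford with BSA standard. n = 8, mean ± SD.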

The test system of assay [3] is Mus musculus. Kind of assay: Antiinflammatory activity in DSS-induced C57BL/6 mouse acute colitis model assessed as lowering of IL-17A level at 300 mg/kg administered by oral gavage from day 5 to day 12 measured on day 13. The format is functional, organism-based. Summed up:
as §2

The subject of assay [4] is Mus musculus. Kind of assay: Antiinflammatory activity in DSS-induced C57BL/6 mouse acute colitis model assessed as lowering of disease activity index at 300 mg/kg administered by oral gavage from day 5 to day 12 measured on day 13 relative to DSS-treated control. The format is functional, organism-based. The method in brief: (§3)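 Colitis induced in C57BL/6 mice with 2.0% (w/v) DSS in drinking water for 5 days; controls got distilled water. Saline vehicle, Pd-Ib (30, 60 or 120 mg/kg/day) or SASP (300 mg/kg/day) given by gavage through day 12. Weight, stool consistency and bleeding monitored daily. DAI combines weight-loss, stool and bleeding scores. On day 13, colon measured from ileo-cecal junction to anal verge. n = 8, mean ± SD.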

Assay [5] concerns the target MAP kinase p38 (Mus musculus) (UniProt P47811+O08911+Q9WUI1+Q9Z1B7). Kind of assay: Inhibition of LPS-induced p38 phosphorylation in mouse RAW264.7 cells at 5 to 40 ug/ml after 24 hrs by Western blot analysis. The format is cell-based. Summed up:
(§4)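 RAW264.7 macrophages (DMEM, 10% FBS, 37 °C, 5% CO2) treated with LPS 1 μg/mL alone or with Pd-Ib 5, 10, 20 or 40 μg/mL for 24 h. Lysates in RIPA buffer, 10% SDS-PAGE, immunoblotted for phospho and total STAT3, JNK, ERK and p38; β-actin loading control.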
On the technique in general: A western blot detects proteins with antibodies after separation by electrophoresis.

The test system of assay [6] is RAW264.7. Kind of assay: Inhibition of LPS-induced IL-6 production in mouse RAW264.7 cells at 5 to 20 ug/ml after 24 hrs by ELISA. The format is functional, cell-based. Summed up: (§5)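 RAW264.7 cells incubated 24 h with Pd-Ib (0, 5, 10, 20, 40 μg/mL), with or without LPS 1 μg/mL. IL-6 in the culture supernatant quantified by ELISA.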
(ELISA stands for enzyme-linked immunosorbent assay.)

Assay [7] deals with Mus musculus. Kind of assay: Antiinflammatory activity in DSS-induced C57BL/6 mouse acute colitis model assessed as lowering of NO production at 30 to 120 mg/kg administered by oral gavage from day 5 to day 12 measured on day 13 by Griess assay. The format is functional, organism-based. The method in brief:
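On day 13 after DSS colitis and gavage dosing, frozen colon weighed and homogenized in 0.5% hexadecyltrimethylammonium bromide (100 mg tissue/mL). Spun at 16000g, 4 °C, 15 min. Supernatant nitrite measured with Griess reagent. n = 8, mean ± SD.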

Assay [8] has as its system Mus musculus. Kind of assay: Antiinflammatory activity in DSS-induced C57BL/6 mouse acute colitis model assessed as attenuation of shortening of colon length at 60 to 120 mg/kg administered by oral gavage from day 5 to day 12 measured on day 13. The assay is classed as functional, organism-based. Summed up: as §3
Assay [9] has as its system Mus musculus. Kind of assay: Antiinflammatory activity in DSS-induced C57BL/6 mouse acute colitis model assessed as lowering of disease activity index at 120 mg/kg administered by oral gavage from day 5 to day 12 measured on day 13 relative to DSS-treated control. The assay is classed as functional, organism-based. The method in brief:
as §3

The test system of assay [10] is Mus musculus. Kind of assay: Antiinflammatory activity in DSS-induced C57BL/6 mouse acute colitis model assessed as reduction in loss of body weight at 120 mg/kg administered by oral gavage after 9 days of induction. The assay is classed as functional, organism-based. The method in brief: as §3
Assay [11] concerns Mus musculus. Kind of assay: Antiinflammatory activity in DSS-induced C57BL/6 mouse acute colitis model assessed as lowering of IL-17A level administered by oral gavage from day 5 to day 12 measured on day 13. The assay is classed as functional, organism-based. The method in brief:
as §2

The test system of assay [12] is Mus musculus. Kind of assay: Antiinflammatory activity in DSS-induced C57BL/6 mouse acute colitis model assessed as lowering of IFN-gamma level administered by oral gavage from day 5 to day 12 measured on day 13. The assay is classed as functional, organism-based. The method in brief: as §2
Assay [13] deals with Mus musculus. Kind of assay: Antiinflammatory activity in DSS-induced C57BL/6 mouse acute colitis model assessed as lowering of MPO activity in colon homogenate at 30 to 120 mg/kg administered by oral gavage from day 5 to day 12 measured on day 13. The format is functional, organism-based. Summed up:
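Mice given DSS colitis and gavage treatment as above, sacrificed day 13. MPO activity in colon homogenate taken from the rate of optical density change; one unit gives an OD change of 1.0/min at 25 °C. Normalized to colon wet weight, expressed as units/mg tissue. n = 8.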

The test system of assay [14] is Mus musculus. Kind of assay: Antiinflammatory activity in DSS-induced C57BL/6 mouse acute colitis model assessed as lowering of TNF-alpha level administered by oral gavage from day 5 to day 12 measured on day 13. The assay is classed as functional, organism-based. Summed up: as §2
Assay [15] deals with Mus musculus. Kind of assay: Antiinflammatory activity in DSS-induced C57BL/6 mouse acute colitis model assessed as reduction in loss of body weight at 30 to 60 mg/kg administered by oral gavage after 9 days of induction. The assay is classed as functional, organism-based. Summed up: as §3
In assay [16] the target is Signal transducer and activator of transcription 3 (Mus musculus) (UniProt P42227). Kind of assay: Inhibition of LPS-induced STAT3 phosphorylation in mouse RAW264.7 cells at 20 ug/ml after 12 hrs by Western blot analysis. The assay is classed as cell-based. The method in brief:
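RAW264.7 cells given LPS 1 μg/mL with or without Pd-Ib 20 μg/mL for 0–24 h, then harvested and lysed. p-STAT3 and β-actin detected by Western blot.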

The subject of assay [17] is Mus musculus. Kind of assay: Downregulation of elevated p-p38 level in colon homogenate of DSS-induced C57BL/6 mouse acute colitis model administered by oral gavage from day 5 to day 12 measured on day 13 by Western blot analysis. The assay is classed as functional, organism-based. The method in brief:
(§6)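 Colonic tissue extracts from DSS-colitis mice gavaged through day 12 and sacrificed day 13. Lysed in RIPA buffer (pH 7.4) with phosphatase/protease inhibitors, run on 10% SDS-PAGE and immunoblotted for STAT3, p-STAT3, p38 and p-p38. Blots stripped and reprobed for β-actin as loading control.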

Assay [18] has as its system RAW264.7. Kind of assay: Inhibition of LPS-induced ERK phosphorylation in mouse RAW264.7 cells at 5 to 40 ug/ml after 24 hrs by Western blot analysis. The assay is classed as cell-based. The method in brief: as §4
Assay [19] has as its system Mus musculus. Kind of assay: Antiinflammatory activity in DSS-induced C57BL/6 mouse acute colitis model assessed as lowering of IL-6 level administered by oral gavage from day 5 to day 12 measured on day 13. The assay is classed as functional, organism-based. The method in brief:
as §2

Assay [20] relates to Mus musculus. Kind of assay: Antiinflammatory activity in DSS-induced C57BL/6 mouse acute colitis model assessed as increase of IL-10 level at 30 to 120 mg/kg administered by oral gavage from day 5 to day 12 measured on day 13 relative to DSS-treated control. The assay is classed as functional, organism-based.
For assay [21], the system named is Mus musculus. Kind of assay: Antiinflammatory activity in DSS-induced C57BL/6 mouse acute colitis model assessed as increase of IL-4 level at 30 to 120 mg/kg administered by oral gavage from day 5 to day 12 measured on day 13 relative to DSS-treated control. The format is functional, organism-based. Summed up:
as §2

The subject of assay [22] is Mus musculus. Kind of assay: Antiinflammatory activity in DSS-induced C57BL/6 mouse acute colitis model assessed as lowering of histological score at 30 to 120 mg/kg administered by oral gavage from day 5 to day 12 measured on day 13 by hematoxylin/eosin staining-based microscopic analysis. The format is functional, organism-based. Summed up: as §1
The subject of assay [23] is RAW264.7. Kind of assay: Inhibition of LPS-induced JNK phosphorylation in mouse RAW264.7 cells at 5 to 40 ug/ml after 24 hrs by Western blot analysis. The assay is classed as cell-based. The method in brief:
as §4

Assay [24] relates to RAW264.7. Kind of assay: Inhibition of LPS-induced IL-6 production in mouse RAW264.7 cells at 40 ug/ml after 24 hrs by ELISA. The assay is classed as functional, cell-based. The method in brief: as §5
For assay [25], the system named is Mus musculus. Kind of assay: Downregulation of elevated p-STAT3 level in colon homogenate of DSS-induced C57BL/6 mouse acute colitis model administered by oral gavage from day 5 to day 12 measured on day 13 by Western blot analysis. The format is functional, organism-based. Summed up:
as §6

Assay [26] concerns the target Signal transducer and activator of transcription 3 (Mus musculus) (UniProt P42227). Kind of assay: Inhibition of LPS-induced STAT3 phosphorylation in mouse RAW264.7 cells at 40 ug/ml after 24 hrs by Western blot analysis. The format is cell-based. The method in brief:
as §4

The test system of assay [27] is Mus musculus. Kind of assay: Antiinflammatory activity in DSS-induced C57BL/6 mouse acute colitis model assessed as protection against mucosal injury at 120 mg/kg administered by oral gavage from day 5 to day 12 measured on day 13 by hematoxylin/eosin staining-based microscopic analysis. The assay is classed as functional, organism-based. The method in brief: as §1

Calls of active or inactive are those of the source. The calls are words filed in the database; no cut-off is given here.

Signal transducer and activator of transcription 3 (Mus musculus), sequence (P42227 whole entry): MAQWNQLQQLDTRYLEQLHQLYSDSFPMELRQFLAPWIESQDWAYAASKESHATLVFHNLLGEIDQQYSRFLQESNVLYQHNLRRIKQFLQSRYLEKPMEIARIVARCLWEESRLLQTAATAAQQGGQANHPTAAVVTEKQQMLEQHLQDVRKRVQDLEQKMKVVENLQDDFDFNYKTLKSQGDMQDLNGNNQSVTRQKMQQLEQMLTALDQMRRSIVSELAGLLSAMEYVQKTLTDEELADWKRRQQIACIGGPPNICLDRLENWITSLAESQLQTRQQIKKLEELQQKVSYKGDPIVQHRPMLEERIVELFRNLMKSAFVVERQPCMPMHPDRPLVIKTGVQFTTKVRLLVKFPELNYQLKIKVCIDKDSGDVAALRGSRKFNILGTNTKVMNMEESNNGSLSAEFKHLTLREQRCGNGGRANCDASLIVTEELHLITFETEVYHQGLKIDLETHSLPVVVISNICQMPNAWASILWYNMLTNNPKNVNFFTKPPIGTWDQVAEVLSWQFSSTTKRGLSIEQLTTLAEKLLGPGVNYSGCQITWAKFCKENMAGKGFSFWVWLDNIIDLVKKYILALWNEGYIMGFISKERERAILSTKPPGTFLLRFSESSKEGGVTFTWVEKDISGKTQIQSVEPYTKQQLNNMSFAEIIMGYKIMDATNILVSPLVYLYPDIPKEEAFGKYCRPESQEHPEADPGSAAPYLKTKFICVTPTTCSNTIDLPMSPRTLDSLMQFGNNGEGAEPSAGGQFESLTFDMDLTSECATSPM

With `O=C(O)c1cc(/N=N/c2ccc(S(=O)(=O)Nc3ccccn3)cc2)ccc1O`, the outcome in the assay on Mus musculus [1], in the assay with Mus musculus [2], in the assay with Mus musculus [3] and in the assay with Mus musculus [4] was Active.

For the molecule `C/C=C(/C)C(=O)O[C@H]1C(=O)c2c(ccc3ccc(=O)oc23)OC1(C)C`, the inhibition entry (in assay [5]; in the assay on RAW264.7 [6]; in assay [16]; in the assay on RAW264.7 [23]; in assay [26]) was “Active” in each case. Further, the result in the assay with Mus musculus [7], with Mus musculus [8], in the assay on Mus musculus [9], in the assay on Mus musculus [10], with Mus musculus [13] and with Mus musculus [21] was Active. Besides, the outcome in the assay on Mus musculus [22] and in the assay on Mus musculus [27] was Active. For the same molecule, the Activity entry in the assay on Mus musculus [11], in the assay with Mus musculus [12], in the assay with Mus musculus [14], in the assay on Mus musculus [17], in the assay on Mus musculus [19] and in the assay with Mus musculus [25] was “Dose-dependent effect” throughout. Also, the result with Mus musculus [15] and in the assay with Mus musculus [20] was inactive. Moreover, the inhibition result in the assay on RAW264.7 [18] and with RAW264.7 [24] was “inactive” throughout.
